An excerpt weighted towards active compounds, which were near 27% of everything screened.
CYP2C19 activ – human CYP2C19 activators, primary screen, biochemical, luminescence; activation factor at 5 µM; 96,000 tested, under 10 active; recombinant CYP2C19, luciferin-H EGE luminescence; stronger effect = higher value; 0 = fully inhibited enzyme, 1 = untreated enzyme;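 active = activation factor of at least 2 at 5 µM in the primary screen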;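 also: 0 = wells with 2.5 mM tranylcypromine and 1 = vehicle-only wells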
CYP2C9 inhib – blockers of cytochrome P450 2C9 activity – biochemical, luminescence, ADME assay, primary screen. P11712. CYP2C9 Supersomes, luciferin-H conversion. inhibition, % at 5 µM. hit rate 20% among 96,000. AID 777, 2007;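 active = blocking of liver enzyme CYP2C9 beyond about 50% at 5 µM, limit read from the data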
Target sequence (P11712 whole entry, looked up): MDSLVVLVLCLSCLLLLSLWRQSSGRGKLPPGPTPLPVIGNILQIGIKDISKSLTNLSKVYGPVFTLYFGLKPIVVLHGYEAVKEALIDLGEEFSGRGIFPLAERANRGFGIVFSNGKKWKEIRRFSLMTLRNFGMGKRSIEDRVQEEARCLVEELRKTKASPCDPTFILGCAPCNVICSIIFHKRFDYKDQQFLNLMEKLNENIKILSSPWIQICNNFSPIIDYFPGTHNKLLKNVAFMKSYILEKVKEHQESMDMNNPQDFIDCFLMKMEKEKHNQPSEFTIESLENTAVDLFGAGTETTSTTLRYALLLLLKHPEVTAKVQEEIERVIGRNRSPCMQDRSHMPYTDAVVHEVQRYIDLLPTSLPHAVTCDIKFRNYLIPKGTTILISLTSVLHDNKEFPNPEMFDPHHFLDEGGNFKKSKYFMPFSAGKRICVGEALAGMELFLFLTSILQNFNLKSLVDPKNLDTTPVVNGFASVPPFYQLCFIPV
CYP2C19 inh – blockers of cytochrome P450 2C19 activity – biochemical, luminescence, ADME assay, primary screen; CYP2C19 Supersomes, luciferin-H EGE luminescence, 30 min; inhibition, % at 5 µM; hit rate 21% among 96,000;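 active = CYP2C19 inhibition above a set limit at 5 µM in the primary screen, cut at about 50% in these data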;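 also: plate controls were negative control wells for no effect and 2.5 mM tranylcypromine positive control for full effect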
Cav3 T inh – Cav3.2 calcium influx blockers – cell-based, Fluo-4 calcium fluorescence, FDSS, MLSMR library, primary screen. Voltage-dependent T-type calcium channel subunit alpha-1H (Homo sapiens), O95180. B-score at 10 µM. Cav3.2-expressing cells; stronger effect = lower value. AID 449739, 2010. hit rate 4% among 100,000;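 active = single-dose well whose peak fluorescence ratio is a statistical outlier from its plate by either plate-standardised score or position-corrected B-score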
CYP2C9 act – human CYP2C9 activators, primary screen, biochemical, luminescence. hit rate 1.4% among 96,000. recombinant CYP2C9, luciferin-H conversion; stronger effect = higher value; factor 1 = untreated enzyme, 0 = blocked. Cytochrome P450 2C9 (Homo sapiens), P11712. activation factor at 5 µM;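 active = activation factor of 2 or more for CYP2C9 at a 5 µM dose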;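 also: 0 = sulfaphenazole-blocked wells and 1 = vehicle-only wells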
HIV Rev-RRE inh – HIV-1 Rev-RRE binding inhibitors, primary screen, biochemical, FRET, protein-RNA interaction. P05866. Rev peptide-RRE RNA binding. inhibition, % at 8 µM. hit rate 0.79% among 97,000. AID 704, 2007;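 active = inhibition above the screen-wide mean plus 3 SD, cut at about 35% in these data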;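 also: 0% = median DMSO wells and 100% = median Neomycin B control wells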
Target sequence (P05866 whole entry, looked up): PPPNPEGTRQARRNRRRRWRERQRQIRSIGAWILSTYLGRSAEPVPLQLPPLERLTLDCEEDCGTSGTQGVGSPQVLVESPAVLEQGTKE
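assay system = Cy5-tagged RRE RNA duplex with fluorescein-tagged Rev peptide | incubation = 5 + 15 min at 25 °C | also added = labelled Rev peptide | measure = % inhibition of FRET ratio versus controls | benchmarks = DMSO wells as 0% and neomycin B wells as 100% inhibition | measured by = FRET fluorescence readout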
The depositor's hits bear a star; · = not tested or not shown; [ ] = another dose, or the depositor's remark.

SMILES	CYP2C19 activ	CYP2C9 inhib	CYP2C19 inh	Cav3 T inh	CYP2C9 act	HIV Rev-RRE inh
CN(C)CC1CSCCC1(O)c1ccccc1 (stereo not drawn)	·	·	·	-0.0709	·	6.6
CC(=NCc1cccnc1)c1c(O)n(-c2ccc(C)cc2)c(=O)[nH]c1=O	0.8	12.7	22.1	-0.402	0.9	4.4
CCN1CCN(Cc2cc(Br)cc(Br)c2O)CC1	0.4	9.0	60.5*	-0.022	0.9	1.6
CCn1c(=O)cc(OCC(=O)N2CCN(Cc3ccc4c(c3)OCO4)CC2)c2ccccc21	0.8	16.3	22.9	0.611	0.8	5.2
O=C(Cn1nc(Cc2cccnc2)c2ccccc2c1=O)N1CCC2(CC1)OCCO2	0.8	80.2*	22.4	0.0372	0.2	·
O=C(Nc1ccc(Cl)cc1)O/N=C(\c1ccccc1)c1ccccn1	0.8	56.7*	17.8	-0.548	0.4	-0.1
c1cc2n(c1)-c1c(ccc3c1OCO3)CNC2c1ccc2c(c1)OCO2 (stereo not drawn)	0	76.8*	98.7*	-1.59	0.2	-7.0
Fc1ccc2c(c1)nnn2C1CCN(Cc2ccccc2)CC1	0.7	26.3	33.0	2.12	0.7	-0.6
CC(C)(C)n1c(O)c(C=Nc2ccc3c(c2)CCC3)c(=O)[nH]c1=O	0.6	73.8*	38.5	-2.31	0.3	18.5
O=C1C2CCCN2C(c2cccnc2)N1c1cccc(Cl)c1 (stereo not drawn)	0.8	14.8	15.6	·	0.9	2.0
COc1cc(O)c(C(=O)O)c(-c2cc(O)c(O)cc2C)c1	·	·	·	-0.165	·	·
COC(=O)c1cc(C(O)(C(=O)OC)C(F)(F)F)c(/N=C/N(C)C)s1 (stereo not drawn)	0.2	73.4*	83.4*	0.667	0.3	2.3
O=c1[nH]c(=O)n(CCc2ccc(F)cc2)c(O)c1C=NCCCn1ccnc1	0.5	68.1*	47.2	0.297	0.3	·
CC(=O)c1ccc2c(c1)C1C(Cl)C(Sc3ccccc3[N+](=O)[O-])CC1C(c1ccccc1[N+](=O)[O-])N2 (stereo not drawn)	·	·	·	-1.36	·	6.5
CCN1CC=C(c2c[nH]c3ccccc23)CC1	1.1	-12.4	-13.5	0.000609	1.1	2.9
CCN(CC)c1ccc(CN2CC=C(c3ccc(F)cc3)CC2)cc1	0.7	-10.1	27.2	-0.855	1.1	-1.7
O=C(NCc1ccc(C(=O)N2CCC3(CC2)OCCO3)cc1)c1cccc(Br)c1	0.9	23.5	11.6	-0.409	0.8	1.1
CC(C(=O)N1CCC2(CC1)OCCO2)C1Sc2ccccc2NC1=O (stereo not drawn)	0	13.0	95.3*	0.514	0.9	4.1
CCCCN1C(=O)NC(=O)C2(Cc3c(nc4c(C)cccn4c3=O)N3CCc4ccccc4C32)C1=O (stereo not drawn)	0.2	88.8*	76.9*	·	0.1	1.8
O=C1OCCC1NC1=NCCC1 (stereo not drawn)	1	0.6	-1.7	-0.0672	1	11.7
Cc1nc2cc(C(F)(F)F)ccc2n1C1CCN(Cc2nnnn2Cc2ccc3c(c2)OCO3)CC1	0.4	92.3*	57.2*	3.21	0.1	-2.8
O=C(Cn1ncc2c3ccccc3n(Cc3ccc(F)cc3)c2c1=O)N1CCC2(CC1)OCCO2	·	·	·	-7.98*	·	0.3
Cc1nc2ccccc2n1C1CCN(Cc2nnnn2CCc2ccccc2)CC1	0.7	43.9	30.8	-1.12	0.6	5.6
CON(C)C(=O)Nc1ccc(Cl)cc1	0.7	12.8	32.5	·	0.9	7.5
COc1cc(OC)cc(-n2nc(C(=O)N3CCC4(CC3)OCCO4)c3ccccc3c2=O)c1	1	16.5	-4.2	·	0.8	·
SMILES	CYP2C19 activ	CYP2C9 inhib	CYP2C19 inh	Cav3 T inh	CYP2C9 act	HIV Rev-RRE inh
Fc1ccc(C2=CCN(C(c3cccs3)c3nnnn3CCc3ccccc3)CC2)cc1 (stereo not drawn)	0.5	73.8*	50.1*	-1.8	0.3	12.9
O=C(COc1ccc2ccccc2c1)N1CCN(Cc2c[nH]c3ccccc23)CC1	0.8	22.0	19.0	-1.66	0.8	-5.0
C=C1[C@@H](C)[C@H]2[C@H](Cc3ccccc3)NC(=O)[C@]23OC(=O)/C=C/[C@H](O)CCC[C@@H](C)C/C=C/[C@H]3[C@@H]1O	·	·	·	0.841	·	·
CN1C(=O)/C(=C\c2ccc(N3CCCCC3)o2)C(=O)NC1=S	0.8	11.1	20.5	-4.83*	0.9	128.0*[fluorescence artefact?]
CCOC(=O)C1=C(N)Oc2c(c(=O)oc3ccccc23)C12C(=O)N(C)c1ccccc12 (stereo not drawn)	0.9	31.1	10.3	0.909	0.7	5.2
c1ccc2c(c1)CNc1ccccc1O2	0.5	8.3	48.5	-0.544	0.9	5.1
Cc1cccc(N2C(=O)/C(=C/c3ccc(CN(CCC#N)S(C)(=O)=O)o3)C(=O)NC2=S)c1	1.1	0.2	-6.8	1.02	1	24.9
O=C(COc1ccc(Br)cc1)N1CCN(Cc2c[nH]c3ccccc23)CC1	0.1	89.2*	85.6*	·	0.1	-0.4
CCCCn1c(O)c(C(CC)=NCc2ccc3c(c2)OCO3)c(=O)[nH]c1=O	0.3	82.1*	74.2*	-5.06*	0.2	17.8
CN1C(=O)C(Cc2cccs2)C(=O)N(C)C1=O	1	22.9	2.6	0.173	0.8	5.4
COc1ccc(C2NCc3ccc4c(c3-n3cccc32)OCO4)cc1O (stereo not drawn)	0.3	-6.0	68.1*	-2.54	1.1	-4.6
O=c1[nH]c(=O)n(CCC2=CCCCC2)c(O)c1C=NCCCn1ccnc1	0.1	96.7*	86.2*	1.29	0	4.7
O=P1(Nc2ccc(F)cc2)COc2ccccc2OC1	0.4	-11.0	63.8*	2.05	1.1	10.6
CC(=O)c1ccc2c(c1)C1C(Cl)C(Sc3ccccc3[N+](=O)[O-])CC1C(c1ccccc1)N2 (stereo not drawn)	0.6	73.5*	43.9	-0.496	0.3	-2.0
CCOC(=O)N1CCN(C(C)C(=O)c2c[nH]c3ccccc23)CC1 (stereo not drawn)	0.1	83.7*	92.4*	0.442	0.2	6.8
Cc1ccc2c(c1)CNc1ccccc1O2	0.3	24.8	71.3*	0.404	0.8	2.6
COC(=O)C1=C(c2cc3ccccc3s2)C[C@@H]2CC[C@H]1N2C(=O)N1CCC(O)CC1	·	·	·	0.0548	·	·
O=C(c1sc2ccccc2c1Cl)N1CCC2(CC1)OCCO2	0.2	-78.6	81.5*	-3.28	1.8	6.1
O=c1[nH]c(=O)n(Cc2ccc(F)cc2)c(O)c1C=NCCCN1CCOCC1	1.1	-6.3	-8.8	0.674	1.1	5.8
OC[C@@H](O)CCl	·	·	·	0.464	·	·
CC1(C)C[C@H]2C=C(C=O)[C@]3(C=O)C[C@]3(C)[C@H]2C1	·	·	·	-2.88	·	·
Cc1ccc(N2C(=O)/C(=C/c3ccc(CN(CCC#N)S(C)(=O)=O)o3)C(=O)NC2=S)cc1C	1.2	-21.5	-17.0	1.15	1.2	29.0

Screening results from PubChem.
